Here are results for 14 compounds from PubChem BioAssay.

The viability is a read-out of living cells in per cent, often relative to untreated cells. The inhibition is the change of the read-out against control, counted positive when it falls.

Active and inactive are the calls of the source.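 Rule for the calls, unless noted: active = viability at or below 10% of carrier control in both of two separate runs; inconclusive = viability at or below 10% in only one of the two runs; inactive = the rest.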

A short description of assay [1]: reducers of endogenous Her2 protein level, primary screen, SKBR3 breast tumor cells, AlphaScreen, ATP viability (AID 461;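 active = Her2 level under about 52% in both replicate screens, with viability over 70% of control, limit read from the data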;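 for Her2 level: lower value means less Her2 protein in the cells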;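 for viability: percent of carrier control wells set as 100% viability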). The settings on record: 18-24 h, measured here: SKBR3 viability, ATP luminescence, at 10 µM. For orientation: In Alpha technology, singlet oxygen from a donor bead excites a nearby acceptor bead.
Assay [2] has as its target Receptor tyrosine-protein kinase erbB-2 (Homo sapiens) (UniProt P04626). The assay is described as above. Conditions: 18-24 h, at 10 µM, stronger effect = lower value.
Assay [3] is described as follows: SK-BR-3 cell growth inhibitors, pilot screen, 24 h, human (AID 572).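 Note: compound exposure lasted between 18 and 24 h rather than exactly 24 h; 100% = carrier-treated control wells.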 The settings on record: SK-BR-3 viability, CellTiter-Glo luminescence, at 10 µM, stronger effect = lower value. In general terms: ATP-based viability assays read luminescence as a measure of living cells.
Assay [4] is described as follows: HUVEC growth inhibition – cell-based, human, primary screen (AID 575;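 active = viability at or below 30% in both replicate assays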;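 note: 100% = median of untreated cell wells with 0.1% DMSO on each plate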). Conditions: HUVEC proliferation, CellTiter-Glo luminescence, 72 h; at 10 µM; stronger effect = lower value. The method, boiled down:
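Timing: 72 h treatment at 37 °C; material: HUVEC primary cells; technique: CellTiter-Glo luminescence measuring cellular ATP; controls: vehicle and MePR control wells; measure: percent of median DMSO-control luminescence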

Assay [5] can be described thus: growth inhibitors of H69AR lung tumor, primary screen, human, duplicate replicates (AID 580;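 active = viability at or under a set limit in both replicates, limit being median viability minus 3 SD, cut at about 48% in these data, passing the limit was not always enough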;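 note: 100% = mean luminescence of untreated wells and 0% = no signal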). Conditions: H69AR lung tumor cells viability, ATP luminescence, 72 h; at 10 µM; stronger effect = lower value.
Assay [6] in a line: reversal of MRP1-mediated doxorubicin resistance, pilot screen, H69AR cells, doxorubicin co-treatment (AID 601;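 active = viability loss from added drug above about 55%, and viability with drug at most 40%, in both replicates, limit read from the data, passing the limit was not always enough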). The settings on record: CellTiter-Glo, 72 h, at 10 µM; for differential viability (reversal): stronger effect = higher value.
Assay [7] is described as follows: 384-well plate pilot, post-Golgi transport modulator project, inhibition of yeast transport mutant growth (AID 636; in the data active = inhibition above about 31%). Conditions: absorbance 615 nm, about 18 h, stronger effect = higher value.
Assay [8] is described as follows: growth suppression of yeast trafficking mutant, preliminary HTS, modulators of trafficking downstream of Golgi apparatus project, 1536-format plate, OD 615 nm (AID 637; in the data active = inhibition above about 30%). Conditions: yeast transport mutant growth, absorbance 615 nm, 18 h; stronger effect = higher value.
[9] abbreviates: H69AR cells + 2 uM doxorubicin, measured here: viability with 2 uM doxorubicin, stronger effect = lower value.
[10] abbreviates: H69AR cells, compound alone cytotoxicity.

Receptor tyrosine-protein kinase erbB-2 (Homo sapiens), sequence (P04626 whole entry, looked up): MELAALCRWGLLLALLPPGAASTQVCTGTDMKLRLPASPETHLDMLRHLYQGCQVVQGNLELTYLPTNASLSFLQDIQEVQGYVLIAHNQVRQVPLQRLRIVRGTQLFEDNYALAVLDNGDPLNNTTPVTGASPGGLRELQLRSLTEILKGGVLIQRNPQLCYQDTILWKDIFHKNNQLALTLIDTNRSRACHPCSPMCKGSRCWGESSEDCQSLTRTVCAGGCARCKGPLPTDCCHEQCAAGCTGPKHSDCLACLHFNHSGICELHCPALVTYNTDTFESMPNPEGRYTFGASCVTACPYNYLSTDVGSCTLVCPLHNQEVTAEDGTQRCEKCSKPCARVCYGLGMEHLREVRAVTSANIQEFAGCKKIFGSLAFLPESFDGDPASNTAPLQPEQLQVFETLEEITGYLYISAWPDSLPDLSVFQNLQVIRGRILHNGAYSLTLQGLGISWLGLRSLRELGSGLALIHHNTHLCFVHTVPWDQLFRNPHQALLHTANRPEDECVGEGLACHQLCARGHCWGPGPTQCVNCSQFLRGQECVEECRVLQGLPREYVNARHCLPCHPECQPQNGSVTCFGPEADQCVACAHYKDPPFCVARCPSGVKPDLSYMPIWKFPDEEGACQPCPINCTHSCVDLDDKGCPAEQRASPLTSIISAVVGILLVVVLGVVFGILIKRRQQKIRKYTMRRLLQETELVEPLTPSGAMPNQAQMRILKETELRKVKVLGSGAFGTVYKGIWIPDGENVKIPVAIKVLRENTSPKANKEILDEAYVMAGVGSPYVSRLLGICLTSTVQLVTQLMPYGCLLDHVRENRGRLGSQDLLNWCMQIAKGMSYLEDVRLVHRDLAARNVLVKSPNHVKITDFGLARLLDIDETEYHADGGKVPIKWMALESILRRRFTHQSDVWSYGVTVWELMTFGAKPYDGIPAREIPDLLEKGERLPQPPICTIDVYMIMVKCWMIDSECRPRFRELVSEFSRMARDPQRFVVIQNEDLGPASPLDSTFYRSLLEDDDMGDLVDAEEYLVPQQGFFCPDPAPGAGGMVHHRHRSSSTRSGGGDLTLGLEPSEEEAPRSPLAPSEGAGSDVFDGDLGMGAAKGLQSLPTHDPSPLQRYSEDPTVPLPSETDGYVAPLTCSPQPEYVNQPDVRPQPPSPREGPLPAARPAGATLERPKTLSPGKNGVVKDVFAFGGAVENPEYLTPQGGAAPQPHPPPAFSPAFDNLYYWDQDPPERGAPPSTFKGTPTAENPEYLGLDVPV

Regarding `CCCOc1ccccc1NC(=O)c1c(-c2ccccc2)noc1C`, the viability was 84.5% in assay [1]; 84.5% (inactive) in assay [3]; 79.7% (inactive) in assay [4]; 89% (inactive) in assay [5]; 82% in assay [6] (setting [9]); 89% in assay [6] (setting [10]). The Her2 level in assay [2] is 92% (inactive). The differential viability (reversal) in assay [6] (H69AR cells + 2 uM doxorubicin) is 7.04% (inactive). Moreover, the inhibition in assay [7] was 1.67% (inactive); in assay [8] it was 5% (inactive).
For the compound `O=C(O)CN1C(=O)C2(OCCCO2)c2ccccc21`, the viability is 86.5% in assay [1]; 86.5% (inactive) in assay [3]; 101% (inactive) in assay [4]; 85.1% (inactive) in assay [5]; 85.4% in assay [6] (setting [9]); 85.1% in assay [6] (setting [10]). In addition, the Her2 level in assay [2] was 102% (inactive). For the same compound, in assay [6] (H69AR cells + 2 uM doxorubicin), the differential viability (reversal) is -0.23% (inactive). Besides, the values for the inhibition in assay [7] and in assay [8] were -0.91% (inactive) and 0.49% (inactive), respectively.
With `CCCCn1c(NCCC)nc2c1c(=O)[nH]c(=O)n2C`, the viability is 96% in assay [1]; 96% (inactive) in assay [3]; 113% (inactive) in assay [4]; 93.7% (inactive) in assay [5]; 81% in assay [6] (setting [9]); 93.7% in assay [6] (setting [10]). Moreover, in assay [2], the Her2 level is 80% (inactive). Also, in assay [6] (H69AR cells + 2 uM doxorubicin), the differential viability (reversal) was 12.8% (inactive). The inhibition is -3.51% (inactive) in assay [7] and -0.66% (inactive) in assay [8].
On to `Cc1cc2c(cc1C)C(=O)NC(C)(C)C2`, for which the viability in assay [1] is 104%; in assay [3], 104% (inactive); in assay [4], 79.4% (inactive); in assay [5], 95.2% (inactive); in assay [6] (setting [9]) it was 109%; in assay [6] (setting [10]), 95.2%. In addition, the Her2 level in assay [2] is 98% (inactive). The differential viability (reversal) in assay [6] (H69AR cells + 2 uM doxorubicin) was -13.8% (inactive). Moreover, the values for the inhibition in assay [7] and in assay [8] were -2.7% (inactive) and -1.15% (inactive), respectively.
In the case of `O=S(=O)(NC1CCCC1)c1ccc(S(=O)(=O)N2CCc3ccccc32)cc1`, the viability in assay [1] is 99.5%; in assay [3] it was 99.5% (inactive); in assay [4], 66.1% (inactive); in assay [5], 71.5% (inactive); in assay [6] (setting [9]) it was 69.6%; in assay [6] (setting [10]), 71.5%. The Her2 level in assay [2] is 94.5% (inactive). In addition, the differential viability (reversal) in assay [6] (H69AR cells + 2 uM doxorubicin) was 1.97% (inactive). In addition, the inhibition in assay [7] was -4.94% (inactive); in assay [8] it was -12.4% (inactive).
For `O=C(CN(Cc1ccco1)C(=O)CNS(=O)(=O)c1ccc(Cl)cc1)NCc1ccc(F)cc1`, the viability in assay [1] is 118%; in assay [3], 118% (inactive); in assay [4], 83.4% (inactive); in assay [5], 81.4% (inactive); in assay [6] (setting [9]), 86.5%; in assay [6] (setting [10]) it was 81.4%. The Her2 level in assay [2] is 106% (inactive). Besides, the differential viability (reversal) in assay [6] (H69AR cells + 2 uM doxorubicin) is -5.12% (inactive). In addition, the values for the inhibition in assay [7] and in assay [8] were -0.53% (inactive) and 1.77% (inactive), respectively.
Consider `Cc1cc(C)n(C2=NS(=O)(=O)c3ccccc32)n1`, for which the viability is 86.5% in assay [1]; 86.5% (inactive) in assay [3]; 108% (inactive) in assay [4]; 101% (inactive) in assay [5]; 95.2% in assay [6] (setting [9]); 101% in assay [6] (setting [10]). Moreover, the Her2 level in assay [2] was 115% (inactive). Moreover, the differential viability (reversal) in assay [6] (H69AR cells + 2 uM doxorubicin) was 6.08% (inactive). In addition, the inhibition in assay [7] is 3.07% (inactive); in assay [8] it was 5.08% (inactive).
Consider `COc1cc2c(C)nc(C)c(C#N)c2cc1OC`, for which the viability in assay [1] is 111%; in assay [3], 111% (inactive); in assay [4] it was 66.4% (inactive); in assay [5], 86.6% (inactive); in assay [6] (setting [9]), 76.5%; in assay [6] (setting [10]) it was 86.6%. The Her2 level in assay [2] is 93.5% (inactive). Besides, the differential viability (reversal) in assay [6] (H69AR cells + 2 uM doxorubicin) is 10.1% (inactive). The inhibition in assay [7] was -6% (inactive); in assay [8] it was -2.74% (inactive).
Take `Cc1cccc2cc(CN(Cc3nnnn3Cc3ccccc3)C3CCCC3)c(=O)[nH]c12`: the viability was 85% in assay [1]; 85% (inactive) in assay [3]; 89.3% (inactive) in assay [4]; 72.9% (inactive) in assay [5]; 41.7% in assay [6] (setting [9]); 72.9% in assay [6] (setting [10]). For the same compound, the Her2 level in assay [2] was 72.5% (inactive). Moreover, the differential viability (reversal) in assay [6] (H69AR cells + 2 uM doxorubicin) is 31.2% (inactive). The inhibition in assay [7] is -1.18% (inactive); in assay [8], -4.55% (inactive).
Regarding `CCOc1ccc(Cc2nn[nH]n2)cc1`, the viability was 86.5% in assay [1]; 86.5% (inactive) in assay [3]; 108% (inactive) in assay [4]; 101% (inactive) in assay [5]; 96.3% in assay [6] (setting [9]); 101% in assay [6] (setting [10]). For the same compound, the Her2 level in assay [2] is 84.5% (inactive). For the same compound, the differential viability (reversal) in assay [6] (H69AR cells + 2 uM doxorubicin) is 5.14% (inactive). For the same compound, the inhibition was -5.89% (inactive) in assay [7] and -3.49% (inactive) in assay [8].
On to `Cn1c(=O)c2c(nc(SCC(=O)NCc3ccco3)n2C)n(C)c1=O`, for which the viability in assay [1] is 116%; in assay [3], 116% (inactive); in assay [4], 87.1% (inactive); in assay [5], 93.5% (inactive); in assay [6] (setting [9]), 93.6%; in assay [6] (setting [10]) it was 93.5%. In assay [2], the Her2 level was 98.5% (inactive). For the same compound, the differential viability (reversal) in assay [6] (H69AR cells + 2 uM doxorubicin) is -0.15% (inactive). Also, the inhibition is -0.78% (inactive) in assay [7] and -4.76% (inactive) in assay [8].
Take `CC1CCN(S(=O)(=O)c2ccc3[nH]cc(C(=O)NCCN4CCOCC4)c(=O)c3c2)CC1`: the viability was 108% in assay [1]; 108% (inactive) in assay [3]; 94% (inactive) in assay [4]; 96.4% (inactive) in assay [5]; 94.1% in assay [6] (setting [9]); 96.4% in assay [6] (setting [10]). In assay [2], the Her2 level was 104% (inactive). In addition, in assay [6] (H69AR cells + 2 uM doxorubicin), the differential viability (reversal) was 2.28% (inactive). In addition, the inhibition in assay [7] is -6.67% (inactive); in assay [8], -3.06% (inactive).
On to `O=C(Nc1ccon1)c1csc2c1CCCC2`, for which the viability in assay [1] was 92.5%; in assay [3], 92.5% (inactive); in assay [4], 83.2% (inactive); in assay [5] it was 98.3% (inactive); in assay [6] (setting [9]), 87.4%; in assay [6] (setting [10]), 98.3%. In assay [2], the Her2 level is 85% (inactive). For the same compound, in assay [6] (H69AR cells + 2 uM doxorubicin), the differential viability (reversal) was 10.9% (inactive). The inhibition in assay [7] was -5.66% (inactive); in assay [8] it was 2% (inactive).
As for `COc1ccccc1NC(=O)N1CCCC1C(=O)NC1CCCCC1` (stereo not given), the viability in assay [1] was 104%; in assay [3] it was 104% (inactive); in assay [4] it was 101% (inactive); in assay [5] it was 80.1% (inactive); in assay [6] (setting [9]) it was 84.7%; in assay [6] (setting [10]), 80.1%. Moreover, the Her2 level in assay [2] is 91.5% (inactive). In addition, the differential viability (reversal) in assay [6] (H69AR cells + 2 uM doxorubicin) was -4.57% (inactive). Moreover, the inhibition in assay [7] is -9.32% (inactive); in assay [8] it was -2.5% (inactive).
